The results in this text go back to ChEMBL document CHEMBL3526053, “Species-dependent uptake of glycylsarcosine but not oseltamivir in Pichia pastoris expressing the rat, mouse, and human intestinal peptide transporter PEPT1” (Drug Metab Dispos, 2012).

Data set [1] deals with T1, Solute carrier family 15 member 1 (Mus musculus, UniProt Q9JIP7).
T1 sequence (Q9JIP7 whole entry): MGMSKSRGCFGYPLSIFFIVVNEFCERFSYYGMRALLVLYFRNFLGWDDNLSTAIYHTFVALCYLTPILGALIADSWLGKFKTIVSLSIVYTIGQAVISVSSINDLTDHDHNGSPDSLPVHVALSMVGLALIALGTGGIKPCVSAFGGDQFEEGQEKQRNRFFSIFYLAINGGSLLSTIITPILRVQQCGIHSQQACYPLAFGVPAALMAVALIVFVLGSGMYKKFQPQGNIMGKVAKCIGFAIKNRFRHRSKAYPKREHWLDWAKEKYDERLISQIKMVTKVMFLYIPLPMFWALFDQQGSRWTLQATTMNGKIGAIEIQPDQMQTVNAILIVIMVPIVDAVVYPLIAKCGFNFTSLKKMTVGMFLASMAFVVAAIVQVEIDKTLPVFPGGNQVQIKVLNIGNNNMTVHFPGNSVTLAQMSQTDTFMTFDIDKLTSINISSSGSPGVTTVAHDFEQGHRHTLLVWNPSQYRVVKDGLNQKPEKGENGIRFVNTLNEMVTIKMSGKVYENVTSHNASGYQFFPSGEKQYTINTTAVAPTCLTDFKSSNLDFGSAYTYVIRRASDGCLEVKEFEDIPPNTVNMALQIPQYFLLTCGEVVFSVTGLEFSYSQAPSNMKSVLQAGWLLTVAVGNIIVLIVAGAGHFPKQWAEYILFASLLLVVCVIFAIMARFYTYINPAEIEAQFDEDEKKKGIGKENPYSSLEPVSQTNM
Nature of the data set: Drug uptake in Pichia pastoris GS115 expressing mouse recombinant PEPT1 at 5 uM after 30s by dual-channel liquid scintillation counting analysis in presence of cephradine relative to control. The format is ADME. To be noted: 0.5 min. The essentials: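 [3H]GlySar 5.0 µM final, 30-s uptake at 24°C in 100 mM potassium phosphate pH 6.5, with or without a potential inhibitor at 10 mM. Cells are methanol-induced transformants. Values are vector-subtracted and expressed as percent of buffer control. Mean ± SE (n=3). ANOVA with Dunnett's test.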

In data set [2] the target is T2, Solute carrier family 15 member 1 (Homo sapiens, UniProt P46059).
T2 sequence (P46059 whole entry): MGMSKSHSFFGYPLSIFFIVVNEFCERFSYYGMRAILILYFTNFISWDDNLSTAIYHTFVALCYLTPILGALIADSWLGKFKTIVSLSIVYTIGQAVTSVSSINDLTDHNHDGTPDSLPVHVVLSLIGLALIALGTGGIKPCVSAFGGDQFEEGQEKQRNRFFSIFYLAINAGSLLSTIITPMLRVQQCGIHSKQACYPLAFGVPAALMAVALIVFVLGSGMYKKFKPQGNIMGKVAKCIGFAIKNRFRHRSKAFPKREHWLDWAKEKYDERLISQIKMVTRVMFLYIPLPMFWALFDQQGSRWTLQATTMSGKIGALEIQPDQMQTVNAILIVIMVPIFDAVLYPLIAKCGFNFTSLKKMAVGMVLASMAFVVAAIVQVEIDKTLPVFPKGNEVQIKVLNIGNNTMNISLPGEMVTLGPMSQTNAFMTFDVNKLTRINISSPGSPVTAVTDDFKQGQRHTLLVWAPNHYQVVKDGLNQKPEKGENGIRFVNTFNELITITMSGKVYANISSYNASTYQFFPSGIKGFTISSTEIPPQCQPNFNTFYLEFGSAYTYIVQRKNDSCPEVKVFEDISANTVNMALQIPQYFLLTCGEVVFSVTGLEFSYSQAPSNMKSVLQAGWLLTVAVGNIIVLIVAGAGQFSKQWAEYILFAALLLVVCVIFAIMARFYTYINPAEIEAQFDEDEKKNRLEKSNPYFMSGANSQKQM
Description: Activity at human recombinant PEPT1 expressed in Pichia pastoris GS115 assessed as non-saturable rate constant after 30s by dual-channel liquid scintillation counting analysis. The format is ADME. The essentials: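 [3H]GlySar concentration series 0.005-10 mM, 30-s uptake at 24°C in 100 mM potassium phosphate pH 6.5. Cells come from His+Mut+ GS115 transformants induced 20-24 h in methanol medium. Uptake is normalised to OD600. Data are fitted to Michaelis-Menten plus a first-order nonsaturable term (Kd), weighting unity. Parameters are mean ± SE (n=9).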

In the case of `[3H]C(C(=O)O)N(C)C(=O)CN` (configuration not stated), the Drug uptake in data set [1] came out at 9.8%. Further, the Kd in data set [2] is 2.21 uL/OD/min.
